Source: ChEMBL document CHEMBL1147747, “HIV integrase inhibitors with nucleobase scaffolds: discovery of a highly potent anti-HIV agent” (J Med Chem, 2006)
Activity calls are given as the source filed them. No cut-off for these calls is given here.

Tests used:
[1] = biological target: T1, Human immunodeficiency virus type 1 integrase (Human immunodeficiency virus 1, UniProt Q7ZJM1); experiment: Inhibition of 3' processing step of wt HIV1 integrase
[2] = biological target: T1, Human immunodeficiency virus type 1 integrase; experiment: Inhibition of strand transfer step of wt HIV1 integrase
HeLa [3] = experiment: Anti HIV activity against HIV1 NL4-3 in HeLa-CD4-LTR-beta-gal cells in MAGI-X4 assay; assay type: functional, cell-based
Summary of the method: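 MAGI-X4 assay in HeLa-CD4-LTR-β-gal cells infected with HIV-1 NL4-3. Detects blocks in replication up to and including Tat transactivation of the LTR. Triplicate determinations over serial ½log10 dilutions (six to nine concentrations). AZT served as positive control.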

in vitro [4] = conditions: PBMC infected with HIV-1 TEKI
PBMC [5] = experiment: Antiviral activity against HIV1 NL4-3 replication in PBMC at 200 uM; assay type: functional, cell-based; conditions: Homo sapiens, NL4-3, PBMC
Summary of the method: (§1)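 PBMC cell-based microtiter anti-HIV assay against clinical isolate HIV-1 TEKI (NSI phenotype) or HIV-1 NL4-3 (SI phenotype). Test materials were run in triplicate as serial ½log10 dilutions, six to nine concentrations, from a stated high concentration (200 μM or 1 μM). IC50 and IC90 were determined, with cell viability measured in parallel. AZT was the MOI-sensitive positive control.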

in vitro [6] = conditions: PBMC infected with HIV-1 NL4-3
PBMC [7] = experiment: Antiviral activity against HIV1 TEKI replication in PBMC at 200 uM; assay type: functional, cell-based; conditions: Homo sapiens; summary of the method: as §1
HeLa [8] = experiment: Cytotoxicity against HeLa-CD4-LTR-beta-gal cells at 200 uM; assay type: functional, cell-based; conditions: Homo sapiens
Summary of the method: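 Cytotoxicity was measured in HeLa-CD4-LTR-β-gal cells within the MAGI-X4 assay. Up to 200 μM was tested, in triplicate, as serial ½log10 dilutions.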

[9] = Therapeutic index (TI=CC50/IC50) in HIV1 NL4-3 at uM; assay type: cell-based; conditions: PBMC infected with HIV-1 NL4-3; read-out: Ratio CC50/IC50
Summary of the method: (§2)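 Therapeutic index was calculated as CC50/IC50 from the PBMC assay, using HIV-1 NL4-3 or HIV-1 TEKI. Cell viability gave CC50, and antiviral readout gave IC50. Triplicate serial ½log10 dilutions were used, with a high test concentration of 200 μM or 1 μM.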

[10] = Therapeutic index (TI=CC50/IC50) in HIV1 TEKI at 1 uM; assay type: cell-based; conditions: PBMC infected with HIV-1 TEKI; read-out: Ratio CC50/IC50; summary of the method: as §2
PBMC [11] = experiment: Antiviral activity against HIV1 TEKI replication in PBMC at 1 uM; assay type: functional, cell-based; conditions: Homo sapiens; summary of the method: as §1
PBMC [12] = experiment: Antiviral activity against HIV1 NL4-3 replication in PBMC at 1 uM; assay type: functional, cell-based; conditions: Homo sapiens, NL4-3, PBMC; summary of the method: as §1

T1 sequence (Q7ZJM1 whole entry): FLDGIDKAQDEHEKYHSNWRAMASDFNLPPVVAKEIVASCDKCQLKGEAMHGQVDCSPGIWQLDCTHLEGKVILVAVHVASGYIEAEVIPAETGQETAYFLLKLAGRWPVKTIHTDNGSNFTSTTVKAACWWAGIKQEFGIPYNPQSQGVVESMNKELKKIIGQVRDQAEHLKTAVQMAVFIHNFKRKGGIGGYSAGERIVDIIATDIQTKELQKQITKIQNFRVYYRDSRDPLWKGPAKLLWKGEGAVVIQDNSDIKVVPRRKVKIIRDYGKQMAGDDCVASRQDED

With `O=C(O)C(=O)/C=C(\O)c1cn(Cc2ccccc2F)c(=O)n(Cc2ccccc2F)c1=O` the IC50 [1] was 4100 nM and the IC50 [2] was < 600 nM.

In the case of `O=C(O)C(=O)/C=C(\O)c1cn(Cc2ccccc2)c(=O)[nH]c1=O`, the IC50 [1] is reported as 10000 nM and the IC50 [2] is reported as 500 nM.

With `O=C(O)C(=O)/C=C(\O)c1cn(Cc2ccccc2)c(=O)n(Cc2ccccc2)c1=O` the Activity (HeLa [3]) was “Active”, the selectivity ratio at 200 µM (in vitro [4]) was > 4000 and the CC50 (PBMC [5]) was > 200000 nM. For the same compound, the CC90 (PBMC [5]) was > 200000 nM, the IC50 (PBMC [5]) was < 20 nM and the IC90 (PBMC [5]) was 1540 nM. For the same compound, the selectivity ratio at 200 µM (in vitro [6]) was > 10000, the CC50 (PBMC [7]) was > 200000 nM and the CC90 (PBMC [7]) was > 200000 nM. For the same compound, the IC50 (PBMC [7]) was 50 nM, the IC90 (PBMC [7]) was 3910 nM and the IC50 [1] was 3700 nM. The IC50 [2] was 200 nM and the Activity (HeLa [8]) was “inactive”.

With `CC(C)(C)NC(=O)[C@@H]1C[C@@H]2CCCC[C@@H]2CN1C[C@@H](O)[C@H](Cc1ccccc1)NC(=O)[C@H](CC(N)=O)NC(=O)c1ccc2ccccc2n1` the Activity (HeLa [3]) was “inactive”.

In the case of `Cc1cn([C@H]2C[C@H](N=[N+]=[N-])[C@@H](CO)O2)c(=O)[nH]c1=O` [ZIDOVUDINE], the Activity (HeLa [3]) is reported as “Active”, the selectivity ratio [9] is reported as > 5560 and the selectivity ratio [10] is reported as > 7140. The CC50 (PBMC [11]) was > 1000 nM, the IC50 (PBMC [11]) was 0.14 nM and the CC50 (PBMC [12]) was > 1000 nM. The IC50 (PBMC [12]) was 0.18 nM.

With `O=C(O)C(=O)/C=C(\O)c1cn(Cc2ccc(F)cc2)c(=O)n(Cc2ccc(F)cc2)c1=O` the IC50 [1] was 3900 nM and the IC50 [2] was < 700 nM.
